# Reference: article PMC2682635 (Psychopharmacology, 2009)
# “And” between values parts separate entries of the source, which are not always exact repeats. Identical values can stand only once. “Also recorded” adds a separate entry of the source. Like-named read-outs stand apart in the source and are kept apart here.
# Experiments:
# baboons [1] = experiment: Food-maintained operant behavior procedure; format: in vivo, Papio anubis
# Procedure, shortened: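 Test compound or vehicle was diluted in water to 150 ml total and infused intragastrically. Sessions started at 9:00 am right after dosing. Food pellets were available 20 h/day on a fixed-ratio schedule via a Lindsley operandum. Pellets earned were counted in ten 2-h bins up to 20 h. Analysis was repeated-measures two-way ANOVA (dose × time), p<0.05.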
# baboons [2] = experiment: 30-min continuous behavioral observation session; format: in vivo, Papio anubis
# baboons [3] = experiment: Fine-motor task; format: in vivo, Papio anubis; conditions: across 30, 60 and 120 min, p<0.001
# rhesus monkeys = conditions: food-maintained operant procedure; ref McMahon et al. 2003; cited from earlier work
# baboons [4] = experiment: Paper and pencil behavioral checklists; format: in vivo, Papio anubis
# [5] = cited from earlier work; for Mean maximum concentration of GHB in plasma: human, 50 mg/kg GHB
# baboons [6] = conditions: 4 h after administration; reanalyzed data; ref Goodwin et al. 2005; cited from earlier work
# baboons [7] = conditions: ref Goodwin et al. 2005, cited from earlier work
# humans = conditions: ref Carter et al. 2006; cited from earlier work
# [8] = Pharmacokinetics: GHB in plasma after intragastric GHB, GBL or 1,4-BD; conditions: for Mean maximum concentration of GHB in plasma: baboon, ±SD
# [9] = 100 mg/kg, 60 to 90 min after drug
# [10] = 180 mg/kg, 60 to 90 min after drug
compound,measurement,setting,value
"O=C1CCCO1 [GBL, Gamma-butyrolactone]",Food-maintained behavior compared to vehicle,"baboons [1]; 100 mg/kg, 2 h after administration, p<0.001",decreased
same,Food-maintained behavior compared to vehicle,"baboons [1]; 180 mg/kg, 2 h after administration, p<0.001",decreased
same,Food-maintained behavior compared to vehicle,"baboons [1]; 180 mg/kg, 4 h after administration",decreased
same,Food-maintained behavior,"baboons [1]; 240 mg/kg, one subject (HA), data not shown",suppressed over the entire 20 h
same,Increase of food-maintained behavior,baboons [1]; all doses tested,none of the doses increased
same,Time food-maintained behavior was suppressed after administration,baboons [1]; high doses,4 h
same,Duration of lip droop compared to vehicle,baboons [2]; [9],significantly increased
same,Frequency of ataxia compared to vehicle,baboons [2]; [9],significantly increased
same,Frequency of scratch/groom compared to vehicle,baboons [2]; [9],significantly increased
same,Frequency of tremor/jerks compared to vehicle,baboons [2]; [9],significantly increased
same,Duration of lip droop compared to vehicle,baboons [2]; [10],significantly higher
same,Duration of lying down compared to vehicle,baboons [2]; [10],increased
same,Frequency of ataxia compared to vehicle,baboons [2]; [10],significantly higher
same,Frequency of scratch/groom compared to vehicle,baboons [2]; [10],decreased
same,Frequency of tremor/jerks compared to vehicle,baboons [2]; [10],significantly higher
same,Frequency of vomit/retch compared to vehicle,baboons [2]; [10],increased
same,Observed effects of the high dose,"baboons [2]; 240 mg/kg, once in one subject (HA), data not shown","resulted in convulsions; also recorded: vomit/retch, ataxia, tremor/jerks, sedation/anesthesia, and seizures; also recorded: both seizures and catalepsy"
same,Duration to complete the fine-motor task compared to vehicle,baboons [3]; 100 mg/kg,increased
same,Duration to complete the fine-motor task compared to vehicle,baboons [3]; 180 mg/kg,increased
same,Time after administration at which response rate was decreased,rhesus monkeys,90 min
same,"Time to maximal effect, ataxia",baboons [4]; 100 mg/kg,30 min
same,"Time to maximal effect, tremor/jerks",baboons [4]; 100 mg/kg,30 min
same,"Duration of effects in ≥50% of subjects, ataxia",baboons [4]; 100 mg/kg IG,1.0 h
same,"Duration of effects in ≥50% of subjects, lip droop",baboons [4]; 100 mg/kg IG,2.0 h
same,"Duration of effects in ≥50% of subjects, vomit",baboons [4]; 100 mg/kg IG,1.0 h
same,"Number of subjects at maximal effect, ataxia",baboons [4]; 100 mg/kg IG,3/4
same,"Number of subjects at maximal effect, lip droop",baboons [4]; 100 mg/kg IG,3/4
same,"Number of subjects at maximal effect, tremor/jerk",baboons [4]; 100 mg/kg IG,1/4
same,"Number of subjects at maximal effect, vomit",baboons [4]; 100 mg/kg IG,2/4
same,"Recovery of baseline (100% of subjects), ataxia",baboons [4]; 100 mg/kg IG,2.5 h
same,"Recovery of baseline (100% of subjects), lip droop",baboons [4]; 100 mg/kg IG,3.5 h
same,"Recovery of baseline (100% of subjects), vomit",baboons [4]; 100 mg/kg IG,2.0 h
same,"Time to maximal effects, ataxia",baboons [4]; 100 mg/kg IG,0.5 h
same,"Time to maximal effects, lip droop",baboons [4]; 100 mg/kg IG,1.0 h
same,"Time to maximal effects, tremor/jerk",baboons [4]; 100 mg/kg IG,0.5 h
same,"Time to maximal effects, vomit",baboons [4]; 100 mg/kg IG,1 h and 1.0 h
same,"Time to maximal effect, ataxia",baboons [4]; 180 mg/kg,30 min
same,"Time to maximal effect, tremor/jerks",baboons [4]; 180 mg/kg,30 min
same,"Duration of effects in ≥50% of subjects, ataxia",baboons [4]; 180 mg/kg IG,4 h and 4.0 h
same,"Duration of effects in ≥50% of subjects, lip droop",baboons [4]; 180 mg/kg IG,2.5 h
same,"Duration of effects in ≥50% of subjects, tremor/jerk",baboons [4]; 180 mg/kg IG,5 h and 5.0 h
same,"Duration of effects in ≥50% of subjects, vomit",baboons [4]; 180 mg/kg IG,1.0 h
same,"Number of subjects at maximal effect, ataxia",baboons [4]; 180 mg/kg IG,4/4
same,"Number of subjects at maximal effect, lip droop",baboons [4]; 180 mg/kg IG,4/4
same,"Number of subjects at maximal effect, tremor/jerk",baboons [4]; 180 mg/kg IG,4/4
same,"Number of subjects at maximal effect, vomit",baboons [4]; 180 mg/kg IG,4/4
same,"Recovery of baseline (100% of subjects), ataxia",baboons [4]; 180 mg/kg IG,6.0 h
same,"Recovery of baseline (100% of subjects), lip droop",baboons [4]; 180 mg/kg IG,6.0 h
same,"Recovery of baseline (100% of subjects), tremor/jerk",baboons [4]; 180 mg/kg IG,6.0 h
same,"Recovery of baseline (100% of subjects), vomit",baboons [4]; 180 mg/kg IG,2.0 h
same,"Time to maximal effects, ataxia",baboons [4]; 180 mg/kg IG,0.5 h
same,"Time to maximal effects, lip droop",baboons [4]; 180 mg/kg IG,0.5 h
same,"Time to maximal effects, tremor/jerk",baboons [4]; 180 mg/kg IG,0.5 h
same,"Time to maximal effects, vomit",baboons [4]; 180 mg/kg IG,1 h and 1.0 h
same,"Return to baseline for all observed behavioral effects, time postadministration","baboons [4]; baboon (Papio anubis), in vivo, oral",≤ 6 h
"O=C(O)CCCO [GHB, Gamma-hydroxybutyrate]","Maximum concentration of GHB, range","[5]; human subjects, total doses of 3−4.5 g GHB (i.e., 42.8 mg/kg), ref Scharf et al. 1998",30 to 103 µg/mL
same,Mean maximum concentration of GHB in plasma,[5]; ref Abanades et al. 2007,83.1 (+10.7 SD) μg/ml
same,Mean maximum concentration of GHB in plasma,[5]; ref Palatini et al. 1993,20 µg/mL
same,Food-maintained behavior compared to vehicle,baboons [6],not significantly altered
same,Duration to complete the fine-motor task,"baboons [7]; 180−420 mg/kg, 120 min postadministration",increased
same,Duration to complete the fine-motor task,"baboons [7]; any dose tested, 60 min postadministration",did not alter
same,Time of maximal drug effects postadministration,humans,1−2 h
same,Mean maximum concentration of GHB in plasma,[8]; 32 mg/kg GHB,18.46 (±8.66 SD) μg/ml
same,Mean maximum concentration of GHB in plasma,[8]; 100 mg/kg GHB,72.2 (±15.73 SD) μg/ml
same,AUC,"[8]; monkey, plasma, po, 320 mg/kg",4580 µM·h
same,Cmax,"[8]; monkey, plasma, po, 320 mg/kg",598 to 1940 µM
same,half-life,"[8]; monkey, plasma, po, 320 mg/kg",12.2 h
same,Tmax,"[8]; plasma, po, 320 mg/kg",6 h
